Screens as filed in PubChem.
Sampled rows, rich in hits. Any-hit rate of the full collection: about 1%.
CaV13 ICDI inh: Disruptors of the CACNA1D IQ motif to Ca2+-dependent inactivation inhibitor domain association, primary screening, Förster resonance energy transfer in intact living …. HEK cells, CFP/YFP FRET ICDI-IQ, plate reader, 10 min; percent FRET-ratio fall versus neutral wells. inhibition, % at 12.3 µM. 340,000 compounds, 0.098% hits. AID 743397;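 active = mean replicate inhibition of at least 30% and at least 1% of replicates passing that level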;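 also: 0% = median of the neutral control wells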
GSIS activator: GLuc luminescence reporter in INS-1E cells, primary screen for activators of glucose-dependent secretion of insulin. INS-1E GLuc reporter insulin secretion, 2-3 h. activation, % at 16.6 µM. 370,000 compounds, 0.61% hits. AID 743287;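 active = lowest replicate activation of at least 40%, so every replicate reaches that level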;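 also: 0% = median of neutral control wells and 100% = median of IBMX positive control wells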
Xi reactivation: activators of X-chromosome reactivation in mouse fibroblasts; XiGFP mouse fibroblasts, % GFP-positive cells imaging, 3 d; cells co-treated with 5-aza-dC sensitizer; scaled so ellipticine positive control = 100%; activation, % at 7.58 µM; 360,000 compounds, 0.055% hits;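 active = mean normalized replicate activation at least 10% and every replicate at or above 10%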;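 also: 0% = median of on-plate neutral control wells and 100% = ellipticine 6 µM median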
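Material: XiGFP fibroblasts, SV40-immortalized; Buffer or medium: DMEM containing 5-aza-dC; Compound dosing: single point; Times: 3 days compound exposure.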
GAA850 FXN act: frataxin GAA850 promoter activation. HEK293 lucGAA850 FXN promoter luciferase reporter, 24 h; percent of 10 µM SAHA response. activation, % at 6 µM. 360,000 compounds, 0.56% hits;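 active = activation above the average of all compounds screened plus 3 SD, cutoff fixed separately per campaign, cut at about 7.5% in these data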;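 also: 0% = DMSO wells and 100% = 10 µM SAHA wells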
* hit, by the source's call; · = no result given; + = active, no number; ! = not active in a repeat.

SMILES	CaV13 ICDI inh	GSIS activator	Xi reactivation	GAA850 FXN act
Cc1ccc(NC(=O)CNC(=O)c2ccco2)nc1	·	2	0	0
Cc1ccc(S(=O)(=O)N(C)c2ccc(C)c([N+](=O)[O-])c2)cc1	-17	8	21*	1
COc1ccc2[nH]c3c4c(ccc3c2c1)C(=O)C=CC4=O	-16	6	12*	-10
CCCOc1ccc(C(=O)NNC(=S)NC(=O)c2ccco2)cc1	35*	-27	0	-2
O=C(CSc1ncnc2scc(-c3ccccc3)c12)Nc1ccc(C(=O)O)cc1	-15	147*	0	0
COc1ccc(CCNC(=O)COC(=O)c2ccccc2NCCO)cc1OC	-6	83*	0	2
Cc1cccc(NC(=S)Nc2ccccn2)c1C	-3	41*	0	4
COc1ccc(-c2nnc(-c3cccs3)o2)cc1OC	-5	73*	·	5
C[C@H](CO)N1C[C@H](C)[C@@H](CN(C)S(=O)(=O)c2ccc(F)cc2)OCCCC[C@H](C)Oc2ccc(NS(=O)(=O)c3ccc(F)cc3)cc2C1=O	·	-32	0	·
C[C@@H]1CCCCO[C@H](CN(C)C(=O)CCC(F)(F)F)[C@H](C)CN([C@H](C)CO)C(=O)c2cc(NS(=O)(=O)c3cccs3)ccc2O1	·	-17	0	·
CN(C)C=Nc1ccc2nc3c(cc2c1)[nH]c1ccccc13	-4	17	0	9.2*
Cc1ccc(-c2nnc(N3CCN(C(=O)CN4C(=O)c5ccccc5C4=O)CC3)c3ccccc23)cc1	·	53*	·	3
COc1ccc(-c2nc(-c3cccnc3)no2)cc1OC	-4	58*	0	4
O=C(C1CC1)N1CC2(C1)[C@H](c1ccccc1)[C@@H](CO)N2Cc1cncnc1	·	24	0	·
CCOC(=O)Cn1c(=NC(=O)c2cccs2)sc2cc(C(=O)OC)ccc21	-7	90*	0	3
CC(=O)N1CCN(c2nc(-c3cccs3)nc3ccccc23)CC1	9	41*	0	3
Cc1nc([N+](=O)[O-])c(Br)n1CC(=O)c1ccccc1	1	·	·	0
CCOC(=O)Cn1c(=NC(=O)c2nc3ccccc3s2)sc2cc(S(N)(=O)=O)ccc21	-3	68*	0	1
O=c1c(Cl)c(Nc2cccc(Cl)c2)cnn1-c1nc2ccccc2s1	-5	-24	0	-4
O=C(C[C@H]1CC[C@@H](NC(=O)C2CCOCC2)[C@@H](CO)O1)NCC1CC1	·	10	0	·
NCC[C@@H]1CC[C@@H](NC(=O)Nc2ccc(F)cc2)[C@@H](CO)O1	·	-8	0	·
CCSc1nc(N)c(C#N)c(-c2ccco2)c1C#N	·	·	·	7
CCSc1ccc2nnc(-c3ccc(F)cc3)n2n1	-7	61*	·	-1
CCOC(=O)c1c(C)n(C)c2cc(Br)c(OC)cc12	-4	32	0	3
COc1cc(-c2cnc3c(NC(C)=O)cc(-c4ccc(N5CCN(C)CC5)cc4)cn23)cc(OC)c1OC	-14	·	0	-8
SMILES	CaV13 ICDI inh	GSIS activator	Xi reactivation	GAA850 FXN act
COC(=O)c1cccc(Cn2nnc3ccccc3c2=O)c1	-2	·	·	2
C[C@H](CO)N1C[C@H](C)[C@H](CN(C)Cc2ccc(C(F)(F)F)cc2)Oc2c(NC(=O)C3CC3)cccc2C1=O	·	0	0	·
CCOC(=O)C1C(=O)C=C(c2cccs2)CC1c1ccccc1C (configuration not stated)	-19	49*	0	0
Cc1ccc(S(=O)(=O)N(CC(=O)Nc2ccc(C)cc2C)C(=O)N2CCN(C)CC2)cc1	-6	221*	0	1
Cc1ccc(OCC(=O)NNC(=O)CCC(=O)Nc2ccc(C)cc2C)cc1	-3	57*	·	1
CCOC(=O)c1ccccc1NC(=O)COC(=O)CCCOc1ccccc1	·	56*	0	2
O=S(=O)(c1ccc(F)cc1)N1CCCCN2[C@H](CO)[C@H](c3ccc(-c4ccccc4)cc3)[C@@H]2C1	·	0	0	·
O=C(CN1C(=O)c2ccccc2C1=O)N1CCN(c2nnc(-c3ccccc3)c3ccccc23)CC1	-5	·	·	0
CCc1nc2c(nnn2Cc2ccc(F)cc2)c(=O)[nH]1	·	60*	·	1
Cc1ccc(-c2cc[n+](Cc3ccccc3)cc2)cc1	-3	-31	0	-1
CC(C)NC(=O)Nc1ccc2c(c1)C(=O)N([C@H](C)CO)C[C@H](C)[C@@H](CN(C)C(=O)C1CCCCC1)OCCCC[C@@H](C)O2	·	-1	0	·
COc1ccc(S(=O)(=O)Nc2ccc3c(c2)C(=O)N([C@H](C)CO)C[C@@H](C)[C@@H](CN(C)Cc2ccc4c(c2)OCO4)O3)cc1	·	-10	0	·
COc1ccc([C@@H]2[C@@H]3C(=O)N(C(C)(C)C)C(=O)[C@@H]3[C@]3(Cc4ccc(Cl)cc4)C(=O)N(c4ccc(OC)cc4)C(=O)N23)cc1	-11	-6	0	0
CCCCCCN1C[C@H](n2cc(C3CC3)nn2)[C@@H](O)C[C@@H]1c1ccc(C)cc1	-4	274*	0	2
COc1ccc(-n2sc3ccc(F)cc3c2=O)cc1	-10	32	0	-2
COc1ccccc1C(C)NS(=O)(=O)c1ccc(Cl)nc1 (configuration not stated)	0	44*	0	2
COC(=O)[C@H](Cc1ccccc1)NC(=O)Cn1cnc2c(OCc3ccccc3)ncnc21	-4	-7	0	1
Cc1cc(N2CCCC2)ccc1NC(=O)COc1ccccc1	-7	16	2	0
Cc1nc2ccccc2c2nc(NC(=O)C(F)(F)F)nn12	7	50*	0	4
c1cc(-c2cc3cc4c(cc3cn2)OCO4)cs1	10	1	0	4
Cc1cc(Br)cc(Cl)c1OC(=O)c1ccncc1	-3	94*	0	0
C[C@@H]1CN([C@@H](C)CO)C(=O)c2cc(NS(=O)(=O)c3cccs3)ccc2O[C@@H](C)CCCCO[C@H]1CN(C)C(=O)CCCN(C)C	·	8	0	·
C(=N\Nc1ncnc2sc3c(c12)CCC3)/c1cccs1	-7	-2	·	13*
CCn1c(=O)cc(OCC(=O)O)c2ccccc21	-5	·	·	0
Nc1ccc2c3c(cccc13)C(=O)N(c1ccccc1)C2=O	-111	27	1	1
